Source: ChEMBL document CHEMBL1142542, “Synthesis, mechanistic studies, and anti-proliferative activity of glutathione/glutathione S-transferase-activated nitric oxide prodrugs” (Bioorg Med Chem, 2008)

What was measured:
[1] = Antiproliferative activity against human HCT 116 cells after 72 hrs by MTT assay; assay type: functional, cell-based; details: HCT-116, 72 h
HL-60 = test: Antiproliferative activity against human HL-60 cells after 72 hrs by MTT assay; assay type: functional, cell-based; details: HL-60, 72 h
Method in brief: (§1)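 MTT (CellTiter 96) proliferation assay. Seeded at 10⁴ per well and grown 24 h, then given rising compound concentrations in PBS (from 10 mM DMSO stocks) for 72 h. Six repeats per concentration, at least two independent experiments; IC50 reported.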

[2] = Antiproliferative activity against human H838 cells after 72 hrs by MTT assay; assay type: functional, cell-based; details: NCI-H838, 72 h
[3] = Antiproliferative activity against human BJ-5ta cells after 72 hrs by MTT assay; assay type: cell-based; details: hTERT-BJ
Method in brief: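 10⁴ cells per well, allowed 24 h growth, then exposed 72 h to increasing concentrations added in PBS from 10 mM DMSO stocks. MTT proliferation read-out. Each concentration in six repeats, at least two independent experiments; IC50.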

TK-10 = test: Antiproliferative activity against human TK-10 cells after 72 hrs by MTT assay; assay type: functional, cell-based; details: TK-10, 72 h
OVCAR-5 = test: Antiproliferative activity against human OVCAR5 cells after 72 hrs by MTT assay; assay type: functional, cell-based; details: OVCAR-5, 72 h
[4] = target: T1, Glutathione S-transferase Mu 1 (Homo sapiens) (UniProt P09488); test: Specific activity of human recombinant Glutathione S-transferase Mu 1 at 50 uM by spectrophotometric analysis in presence of glutathione
T1 sequence (whole entry): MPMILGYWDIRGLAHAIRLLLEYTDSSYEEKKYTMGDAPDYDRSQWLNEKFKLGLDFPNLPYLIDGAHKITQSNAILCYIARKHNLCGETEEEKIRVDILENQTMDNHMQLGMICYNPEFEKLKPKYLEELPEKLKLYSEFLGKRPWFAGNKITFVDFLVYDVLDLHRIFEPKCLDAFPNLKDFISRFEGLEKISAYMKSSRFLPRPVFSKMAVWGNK
Method in brief: (§2)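 Reaction of 1 mL held 0.1 M phosphate buffer pH 7.4, 1 mM GSH, 50 μM compound and a catalytic amount of GST. GSTA1-1 and GSTM1-1 were purified recombinant enzymes; GSTP1-1 was purified in-house. Enzymes were first checked for activity with CDNB. Reaction started by adding compound, and the absorbance decrease at its maximum was followed at 37 °C. Specific activity came from the change in extinction coefficient.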

[5] = Antiproliferative activity against human H1395 cells after 72 hrs by MTT assay; assay type: functional, cell-based; details: NCI-H1395, 72 h
[6] = target: T1, Glutathione S-transferase Mu 1 (Homo sapiens); test: Specific activity of human recombinant Glutathione S-transferase Mu 1 at 50 uM by spectrophotometric analysis in presence of glutathione relative to O2-(2,4-dinitrophenyl) 1-[(4-ethoxycarbonyl)piperazin-1-yl]diazen-1-ium-1,2-diolate; method in brief: as §2
[7] = Antiproliferative activity against human 786O cells after 72 hrs by MTT assay; assay type: functional, cell-based; details: 786-0, 72 h
HT-29 = test: Antiproliferative activity against human HT-29 cells after 72 hrs by MTT assay; assay type: functional, cell-based; details: HT-29, 72 h
OVCAR-3 = test: Antiproliferative activity against human OVCAR-3 cells after 72 hrs by MTT assay; assay type: functional, cell-based; details: OVCAR-3, 72 h
A549 = test: Antiproliferative activity against human A549 cells after 72 hrs by MTT assay; assay type: functional, cell-based; details: A549, 72 h; method in brief: as §1
[8] = Antiproliferative activity against human UO-30 cells after 72 hrs by MTT assay; assay type: functional, cell-based; details: UO-30, 72 h
[9] = Stability assessed as nitric oxide release in 0.1 M phosphate buffer at pH 7.4 at 100 to 150 nM measured per mole in presence of glutathione by chemiluminescence analysis; assay type: physicochemical
Caco-2 = test: Antiproliferative activity against human Caco-2 cells after 72 hrs by MTT assay; assay type: functional, cell-based; details: Caco-2, 72 h
[10] = Antiproliferative activity against human H441 cells after 72 hrs by MTT assay; assay type: functional, cell-based; details: NCI-H441, 72 h
U-937 = test: Antiproliferative activity against human U937 cells after 72 hrs by MTT assay; assay type: functional, cell-based; details: U-937, 72 h
Method in brief: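 Cells seeded at 10⁴ per well and grown 24 h, then exposed 72 h to increasing drug concentrations diluted in PBS from 10 mM DMSO stocks. Growth read by MTT assay. Six repeats per concentration, at least two independent experiments; IC50 reported.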

[11] = target: Glutathione S-transferase P (Homo sapiens) (UniProt P09211); test: Specific activity of human Glutathione S-transferase P at 50 uM by spectrophotometric analysis in presence of glutathione; method in brief: as §2
[12] = target: T2, Glutathione S-transferase A1 (Homo sapiens) (UniProt P08263); test: Specific activity of human recombinant Glutathione S-transferase A1 at 50 uM by spectrophotometric analysis in presence of glutathione; method in brief: as §2
T2 sequence (whole entry): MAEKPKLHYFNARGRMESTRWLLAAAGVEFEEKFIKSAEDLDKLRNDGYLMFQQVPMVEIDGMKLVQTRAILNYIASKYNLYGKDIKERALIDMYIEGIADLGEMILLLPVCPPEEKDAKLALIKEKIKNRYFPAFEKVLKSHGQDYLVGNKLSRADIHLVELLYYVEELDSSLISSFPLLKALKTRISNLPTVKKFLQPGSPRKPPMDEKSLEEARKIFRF

HCT-15 = test: Antiproliferative activity against human HCT-15 cells after 72 hrs by MTT assay; assay type: functional, cell-based; details: HCT-15, 72 h
[13] = target: T2, Glutathione S-transferase A1 (Homo sapiens); test: Specific activity of human recombinant Glutathione S-transferase A1 at 50 uM by spectrophotometric analysis in presence of glutathione relative to O2-(2,4-dinitrophenyl) 1-[(4-ethoxycarbonyl)piperazin-1-yl]diazen-1-ium-1,2-diolate; method in brief: as §2
PC-3 = test: Antiproliferative activity against human PC-3 cells after 72 hrs by MTT assay; assay type: functional, cell-based; details: PC-3, 72 h; method in brief: as §1
[14] = target: Glutathione S-transferase P (Homo sapiens) (UniProt P09211); test: Specific activity of human Glutathione S-transferase P at 50 uM by spectrophotometric analysis in presence of glutathione relative to O2-(2,4-dinitrophenyl) 1-[(4-ethoxycarbonyl)piperazin-1-yl]diazen-1-ium-1,2-diolate; method in brief: as §2
[15] = Antiproliferative activity against HREpC cells after 72 hrs by MTT assay; assay type: cell-based; details: Homo sapiens
Method in brief: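 Seeded at 10⁴ per well and grown 24 h before dosing. Compounds came from 10 mM DMSO stocks and were diluted in PBS to increasing concentrations. Exposure was 72 h, with MTT growth read-out. Six repeats per concentration, at least two independent experiments; IC50.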

[16] = Chemical stability assessed as half life in 0.1 M phosphate buffer at 33 uM at pH 7.4 in presence of glutathione; assay type: physicochemical; details: gsh, pH 7.4, 33 µM

Sequence of Glutathione S-transferase P (Homo sapiens) (P09211 2-210 limits assumed): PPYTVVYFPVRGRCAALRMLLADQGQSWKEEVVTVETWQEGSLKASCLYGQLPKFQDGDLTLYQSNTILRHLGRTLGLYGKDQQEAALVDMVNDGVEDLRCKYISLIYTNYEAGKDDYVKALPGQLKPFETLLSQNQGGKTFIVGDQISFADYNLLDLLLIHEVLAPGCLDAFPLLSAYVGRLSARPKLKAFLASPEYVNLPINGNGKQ

Compound	IC50 [1]	IC50 (HL-60)	Activity [4]	Activity [6]	IC50 (A549)	Activity [9]	IC50 [10]	IC50 (U-937)	Activity [11]	Activity [12]	IC50 (HCT-15)	Activity [13]	IC50 (PC-3)	Activity [14]	other results
CCOC(=O)N1CCN(/[N+]([O-])=N/Oc2ccc([N+](=O)[O-])cc2[N+](=O)[O-])CC1	700 nM	200 nM	126 µmol/min/mg	1	1500 nM	1.7 mol/mol	1000 nM	300 nM	1.36 µmol/min/mg	66.3 µmol/min/mg	600 nM	1	1100 nM	1	IC50 [2]: 4300 nM; IC50 [3]: 10000 nM; IC50 (TK-10): 500 nM; IC50 (OVCAR-5): 1000 nM; IC50 [5]: 800 nM; IC50 [7]: 800 nM; IC50 (HT-29): 800 nM; IC50 (OVCAR-3): 800 nM; IC50 [8]: 900 nM; IC50 (Caco-2): 2600 nM; IC50 [15]: 11300 nM
COC(=O)N1CCN(/[N+]([O-])=N/Oc2ccc([N+](=O)[O-])cc2[N+](=O)[O-])CC1	–	–	102 µmol/min/mg	0.81	–	–	–	–	0.98 µmol/min/mg	45.1 µmol/min/mg	–	0.68	–	0.72	–
CCOC(=O)N1CC(C)N(/[N+]([O-])=N/Oc2ccc([N+](=O)[O-])cc2[N+](=O)[O-])CC1C (stereo unspecified)	–	–	49 µmol/min/mg	0.39	–	–	–	–	0.14 µmol/min/mg	17.6 µmol/min/mg	–	0.27	–	0.1	–
CCOC(=O)N1CCN(/[N+]([O-])=N/Oc2ccc([N+](=O)[O-])cc2[N+](=O)[O-])C(C)C1 (stereo unspecified)	–	–	110 µmol/min/mg	0.87	–	–	–	–	0.88 µmol/min/mg	47 µmol/min/mg	–	0.71	–	0.65	–
CCCOC(=O)N1CCN(/[N+]([O-])=N/Oc2ccc([N+](=O)[O-])cc2[N+](=O)[O-])CC1	1500 nM	1400 nM	126 µmol/min/mg	1	2400 nM	2 mol/mol	2400 nM	700 nM	1.2 µmol/min/mg	59 µmol/min/mg	1300 nM	0.89	2000 nM	0.88	t1/2 [16]: 27 min
CCOC(=O)N1CCCN(/[N+]([O-])=N/Oc2ccc([N+](=O)[O-])cc2[N+](=O)[O-])CC1	–	–	38 µmol/min/mg	0.3	–	–	–	–	0.16 µmol/min/mg	16.8 µmol/min/mg	–	0.25	–	0.12	–
CCOC(=O)N1C(C)CN(/[N+]([O-])=N/Oc2ccc([N+](=O)[O-])cc2[N+](=O)[O-])CC1C (stereo unspecified)	9500 nM	4700 nM	172 µmol/min/mg	1.36	> 10000 nM	1.75 mol/mol	8100 nM	4900 nM	1.17 µmol/min/mg	70.3 µmol/min/mg	8200 nM	1.06	> 10000 nM	0.86	IC50 (OVCAR-3): 4900 nM; t1/2 [16]: 26 min
CCOC(=O)N1CCN(/[N+]([O-])=N/Oc2ccc([N+](=O)[O-])cc2[N+](=O)[O-])CC1C (stereo unspecified)	–	–	112 µmol/min/mg	0.89	–	–	–	–	1.15 µmol/min/mg	55.5 µmol/min/mg	–	0.84	–	0.85	–
